Key:
Mus musculus [1] = assay: Depression of forced motor activity in Swiss-Webster mouse at 25 mg/kg, ip after 30 mins by rotarod test relative to control; assay type: functional; conditions: route intraperitoneal
Summary of the method: (§1)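 Mice were dosed ip with vehicle or compound dissolved in a minimum of 1.5 M NaH2PO4 and diluted with water. On the rotarod, speed was 4 rpm for 30 sec, then 6 rpm for 30 sec, then increased every 30 sec up to a maximum of 50 rpm until the fall. Each mouse had four trials, two per day on two consecutive days, spaced 4–6 hr apart. The fourth trial was run 30 min after dosing. The read-out was trial time (sec) as % of control, with significance by Student's t test (p < 0.05).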

Mus musculus [2] = assay: Depression of forced motor activity in Swiss-Webster mouse at 50 mg/kg, ip after 30 mins by rotarod test relative to control; assay type: functional; conditions: route intraperitoneal; summary of the method: as §1
Mus musculus [3] = assay: Depression of spontaneous motor activity in Swiss-Webster mouse at 25 mg/kg, ip by photocell cage test relative to control; assay type: functional; conditions: route intraperitoneal
Summary of the method: (§2)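 Compound was dissolved in minimal 1.5 M NaH2PO4, diluted with water and given ip. Two mice given the same dose went into each of three photocell actophotometer cages 10 min after the rotarod test started. Counts were taken over 15 min, starting 5 min after placement. A factorial design across cages cancelled differences between units. Results were given as % of control, with significance by Student's t test (p < 0.05).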

Mus musculus [4] = assay: Depression of spontaneous motor activity in Swiss-Webster mouse at 50 mg/kg, ip by photocell cage test relative to control; assay type: functional; conditions: route intraperitoneal; summary of the method: as §2
Mus musculus [5] = assay: Depression of forced motor activity in Swiss-Webster mouse at 12.5 mg/kg, ip after 30 mins by rotarod test relative to control; assay type: functional; conditions: route intraperitoneal; summary of the method: as §1
[6] = Acute toxicity in ip dosed Swiss-Webster mouse administered as single dose after 7 days; assay type: organism-based; conditions: in vivo
Summary of the method: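 Mice given a single ip dose at each of four dose levels; lethality followed over 7 days; LD50 with 95% confidence limits estimated by the method of Weil. Compounds dissolved in minimal 1.5 M NaH2PO4, diluted with water; haloperidol in minimal 50% (w/v) tartaric acid-water.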

Mus musculus [7] = assay: Depression of spontaneous motor activity in Swiss-Webster mouse at 12.5 mg/kg, ip by photocell cage test relative to control; assay type: functional; conditions: route intraperitoneal; summary of the method: as §2
Mus musculus [8] = assay: Depression of forced motor activity in Swiss-Webster mouse at 30 mg/kg, ip after 30 mins by rotarod test relative to control; assay type: functional; conditions: route intraperitoneal
Summary of the method: (§3)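 Rotarod in mice: rod at 4 rpm for 30 sec, 6 rpm next 30 sec, then stepped up every 30 sec (max 50 rpm) until fall. Six mice at a time, four trials (two per day, 4–6 hr apart, two consecutive days); vehicle or compound ip 30 min before fourth trial. Time on rod as % of control; Student's t test, p < 0.05.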

Mus musculus [9] = assay: Depression of forced motor activity in Swiss-Webster mouse at 15 mg/kg, ip after 30 mins by rotarod test relative to control; assay type: functional; conditions: route intraperitoneal; summary of the method: as §3
Mus musculus [10] = assay: Depression of spontaneous motor activity in Swiss-Webster mouse at 30 mg/kg, ip by photocell cage test relative to control; assay type: functional; conditions: route intraperitoneal
Summary of the method: (§4)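 Spontaneous activity in three photocell cages: two mice given the same ip dose placed per cage 10 min after rotarod start; 15-min count begun 5 min after placement. Each dose run in factorial design across all three cages to offset unit sensitivity. Counts expressed as % of control; Student's t test, p < 0.05.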

Mus musculus [11] = assay: Depression of spontaneous motor activity in Swiss-Webster mouse at 60 mg/kg, ip by photocell cage test relative to control; assay type: functional; conditions: route intraperitoneal; summary of the method: as §4
Mus musculus [12] = assay: Depression of spontaneous motor activity in Swiss-Webster mouse at 15 mg/kg, ip by photocell cage test relative to control; assay type: functional; conditions: route intraperitoneal; summary of the method: as §4
Mus musculus [13] = assay: Depression of forced motor activity in Swiss-Webster mouse at 60 mg/kg, ip after 30 mins by rotarod test relative to control; assay type: functional; conditions: route intraperitoneal; summary of the method: as §3
Mus musculus [14] = assay: Depression of spontaneous motor activity in Swiss-Webster mouse at 100 mg/kg, ip by photocell cage test relative to control; assay type: functional; conditions: route intraperitoneal; summary of the method: as §4
Mus musculus [15] = assay: Depression of forced motor activity in Swiss-Webster mouse at 100 mg/kg, ip after 30 mins by rotarod test relative to control; assay type: functional; conditions: route intraperitoneal; summary of the method: as §3

SMILES	Activity (Mus musculus [1])	Activity (Mus musculus [2])	Activity (Mus musculus [3])	Activity (Mus musculus [4])	Activity (Mus musculus [5])	LD50 at 168 h [6]	Activity (Mus musculus [7])	Activity (Mus musculus [8])	Activity (Mus musculus [9])	Activity (Mus musculus [10])	Activity (Mus musculus [11])	Activity (Mus musculus [12])	Activity (Mus musculus [13])	Activity (Mus musculus [14])	Activity (Mus musculus [15])
O[C@@]1(c2ccc(C(F)(F)F)cc2)CCN2CCCCC2C1 (single isomer, unassigned)	92.3%	83.5%	82.7%	45.2%	99.3%	130 mg/kg	49.7%	–	–	–	–	–	–	–	–
O[C@@]1(c2cccc(Cl)c2)CCN2CCCCC2C1 (single isomer, unassigned)	–	–	–	–	–	180 mg/kg	–	105%	96.5%	154.9%	44.3%	166.7%	51.4%	–	–
O[C@@]1(c2cccc(C(F)(F)F)c2)CCN2CCCCC2C1 (single isomer, unassigned)	97.9%	100.5%	119%	111%	–	262 mg/kg	–	–	–	–	–	–	–	5.5%	29.6%
